Assay results collected from several papers.
Protocols differ between the studies behind these lines.
REN: Renin (REN, Homo sapiens, UniProt P00797)
CDK4: Cyclin-dependent kinase 4 (CDK4, Homo sapiens, UniProt P11802)
Maoa: Amine oxidase [flavin-containing] A (Maoa, Rattus norvegicus, UniProt P21396)

SMILES | target | assay | conditions | inhibition [%]
CC(C)C[C@H](NC(=O)[C@H](Cc1ccccc1)NC(=O)c1cnccn1)B(O)O | Chymotrypsinogen A (Bos taurus, UniProt P00766) | enzyme activity, inhibitor | 33 µM | 53
C[C@H](C(=O)N[C@H]1COc2ccccc2[C@@H]1S(C)(=O)=O)c1ccc(F)cc1 | REN | enzyme activity, inhibitor | 10 µM | -2
CCOC(=O)[C@H]1Cc2c(cc([N+](=O)[O-])cc2[N+](=O)[O-])[C@H](O)[C@]12C(=O)Nc1ccc(C)cc12 | CDK4 | cell-free assay, inhibitor, TR-FRET | 1 µM | 27.1
C#Cc1n[nH]c2c(-c3cn([C@@H](C)c4ccccc4)c(=O)[nH]c3=O)cc(F)cc12 | Fibroblast growth factor receptor 3 (FGFR3, Homo sapiens, UniProt P22607) | enzyme activity, inhibitor | 0.1 µM | -2.7
O=C(Nc1cccnn1)N1CCN([C@@H]2CCOc3cc(C(F)(F)F)ccc32)CC1 | Maoa | cell-free assay | 20 µM | 14
Cc1ncc(C)n2nc(/C=C/c3nc(N4CCCC4)cc(N4CCOCC4)n3)nc12 | Maoa | ligand displacement | 10 µM | 2
Cn1cc(-c2cc(F)cc(N3CCn4c(cc5c4CCCC5)C3=O)c2CO)cc(Nc2ccc(N3CCN(C4COC4)CC3)cn2)c1=O | Serine/threonine-protein kinase MRCK beta (CDC42BPB, Homo sapiens, UniProt Q9Y5S2) | enzyme activity, inhibitor | 0.1 µM | 2
C#Cc1n[nH]c2c(-c3cn(C(C)c4ccccn4)c(=O)[nH]c3=O)cc(F)cc12 (centres unmarked) | Tyrosine-protein kinase Fer (FER, Homo sapiens, UniProt P16591) | enzyme activity, inhibitor | 1 µM | 6.8
CCOC(=O)[C@H]1Cc2c(cc([N+](=O)[O-])cc2[N+](=O)[O-])[C@@H](O)[C@@]12C(=O)Nc1ccc(Cl)cc12 | CDK4 | cell-free assay, inhibitor, TR-FRET | 1 µM | 70.2
COCCCOc1cc(C[C@@H](C[C@H](N)[C@@H](O)C[C@H](C(=O)NCC(C)(C)C(N)=O)C(C)C)C(C)C)ccc1OC | REN | enzyme activity, inhibitor | 1 nM | 11
CCOC(=O)[C@H]1Cc2c(cc([N+](=O)[O-])cc2[N+](=O)[O-])[C@@H](O)[C@@]12C(=O)Nc1cc(Br)ccc12 | CDK4 | cell-free assay, inhibitor, TR-FRET | 1 µM | 59
COc1cc(Nc2ncc(F)c(Nc3ccc4c(n3)NC(=O)C(C)(C)O4)n2)cc(OC)c1OC | Serine/threonine-protein kinase DCLK1 (DCLK1, Homo sapiens, UniProt O15075) | binding | 10 µM | 59
CCOC(=O)[C@H]1Cc2c(cc([N+](=O)[O-])cc2[N+](=O)[O-])[C@@H](O)[C@@]12C(=O)Nc1cc(Cl)ccc12 | CDK4 | cell-free assay, inhibitor, TR-FRET | 1 µM | 61.2
N=C(N)c1ccc2cc(OC(=O)c3ccc(N=C(N)N)cc3)ccc2c1 | REN | enzyme activity, inhibitor | 10 µM | 45
